Bioassay records from PubChem BioAssay.
This excerpt belongs to a sample that is enriched for hits.
Hsp70 activator = transcriptional activators of Hsp70 | HeLa Hsp70 promoter luciferase reporter, luminescence; scaled: vehicle 0, proteasome-inhibitor control 100% | activation, % at 10 µM | hit rate 0.04% among 200,000;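 active means activation above the mean across all tested compounds plus 3 SD, cutoff set per campaign, cut at about 5.5% in these data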;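 further: 100% = MG132 at 30 µM as the positive control and 0% = DMSO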
HSF1 inh = HSF1 inhibition; NIH3T3-HGL HSE-luciferase, MG132-induced, luminescence 8 h; hits give low values; activity change, negative = inhibition, % at 7.5 µM (by protocol); hit rate 0.77% among 300,000;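 active means more than half of replicate wells show activity change below -50%, luminescence cut by over half; inconclusive means some wells, but at most half, below -50%; inactive means no replicate well below -50%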;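 further: luciferase reports HSF-1 transcriptional activity via heat shock element; 0% = median of DMSO wells and -100% = zero luminescence signal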
L major viab = Leishmania major promastigote growth inhibition; Leishmania major promastigotes, resazurin fluorescence viability; hit rate 9% among 200,000; inhibition, % at 10 µM; in the data active means inhibition above about 50%;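 further: promastigotes grown with compound for 44 hours at 28 °C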
T cruzi repl = T. cruzi replication inhibition; T. cruzi beta-gal in NIH3T3, luminescence, 90 h; inhibition, % (concentration not given with the values); hit rate 1.4% among 300,000; AID 1885;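 active means mean inhibition across valid replicates above about 55%, limit read from the data; inconclusive means mean below that limit but half or more replicates reach it; inactive means mean below it, under half of replicates reach it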;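 further: signal also drops with host cell toxicity which is not excluded here; 0% = plate median of DMSO wells and 100% = zero luminescence signal; higher percent means less beta-gal luminescence so fewer parasites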
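assay system = mouse NIH/3T3 fibroblasts infected with β-gal-expressing T. cruzi Tulahuen C4 | input = 5,000 NIH/3T3 host cells per well | buffer or medium = DMEM plus 2% FBS | timing = 3 h host attachment, then at least 90 h co-culture | measured by = GalScreen luminescence, 60 min | evaluation = luminescence reflecting intracellular parasite burden, expressed as percent inhibition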
HSF1 activator = increases HSF-1 driven luciferase reporter signal | NIH3T3-HGL HSF-1 luciferase reporter, MG132, 8 h; 100% = twice DMSO control signal | activation, % at 9 µM | hit rate 1.7% among 300,000;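 active means mean replicate activation of at least 50% with a set share of replicates each reaching 50%; inconclusive means only one of those two conditions met; inactive means mean below 50% and too few replicates reaching it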;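 further: 0% = median of the neutral control wells and 100% = twice that signal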
* marks the source's active call; other numbers are inactive results; ? = inconclusive; / = not tested or not shown.

SMILES | Hsp70 activator | HSF1 inh | L major viab | T cruzi repl | HSF1 activator
CN(C(=O)CNC(=O)c1ccc(Br)o1)C1CCCCC1 | / | 0.1 | / | -4.8 | 4.6
COc1ccc(Cl)cc1NC(=O)c1cc(C)no1 | / | 0.3 | / | -10.5 | 2.1
O=C(Nc1cnn(Cc2ccc(F)cc2)c1)c1cnccn1 | 0.4 | 1.7 | -4.1 | -1.1 | 4.9
CCOC(=O)c1c(NC(=O)CSc2nnc(CNc3ccc(Cl)cc3)o2)sc(C)c1C | 0.0 | 38.4 | 8.3 | 7.4 | 67.1*
COC(=O)c1ccc(-c2noc(CN(Cc3ccncc3)CC3CCCO3)n2)cc1 (stereo not given) | -0.3 | 0.7 | 70.5* | 57.1* | -0.4
Cc1cc(NC(=O)CSc2nc(-c3ccccc3Cl)nc3c2c(=O)n(C)c(=O)n3C)no1 | -0.1 | 0.0 | 0.2 | 2.9 | 25.5
NC(=O)CSc1ncnc2c1nnn2Cc1ccc(F)cc1 | -0.2 | 19.4 | 8.5 | 25.1 | 19.8
O=C1NC(=O)/C(=C\c2ccc(OCc3cccc(C(=O)O)c3)c(Cl)c2)N1 | -0.1 | -55.5* | -8.1 | -18.3 | -65.0
Cc1cnc(NC(=O)c2cc3c(C)nn(Cc4ccccc4Cl)c3s2)s1 | -0.2 | 11.8 | 60.1* | 9.2 | 15.6
O=C(NCCc1ccc(Cl)cc1)/C(=C/c1cccnc1)NC(=O)c1ccccc1 | -0.2 | 2.2 | 58.7* | 12.9 | 21.0
COc1ccccc1Nc1nc(N)nc(-c2oc3ccccc3c2C)n1 | -0.3 | -1.5 | -5.4 | 7.1 | 15.3
Cc1onc(-c2ccccc2)c1C(=O)NCc1ccccc1F | / | -4.8 | / | -7.7 | -12.5
COc1ccc(OCCCNCCc2ccccc2)cc1 | -0.2 | 4.5 | -10.5 | ? | -15.8
CC(NC(=S)NCCN1CCOCC1)C12CC3CC(CC(C3)C1)C2 (stereo not given) | 0.3 | -3.1 | 90.5* | 0.0 | -0.9
Cc1nnsc1S(=O)(=O)Cc1ccccc1C(F)(F)F | -0.2 | 0.8 | -3.3 | -16.5 | 7.1
COc1ccc(S(=O)(=O)N2CCN(c3ccc4nnc(-c5ccc(F)cc5)n4n3)CC2)cc1 | -0.2 | -2.8 | 98.6* | 10.0 | 2.5
COc1ccnc(Oc2ccccc2)c1C(=O)N/C=N/OCc1ccccc1F | 0.3 | 5.7 | 16.8 | 13.2 | 3.4
CCCCCOc1ccc(Cn2ccnc2)cc1[N+](=O)[O-] | -0.3 | -0.9 | 39.9 | 61.8* | 14.3
Cc1ccccc1C(=O)NNC(=O)CCc1ccccc1 | -0.2 | 0.4 | -1.0 | 0.1 | 0.8
Cc1nn(C(C)C(=O)N2CCOCC2)c(C)c1[N+](=O)[O-] (stereo not given) | -0.4 | -4.7 | -4.6 | -2.3 | -15.9
CC(Sc1nc2ccccc2c(=O)n1CC1CCCO1)C(=O)Nc1ccc(S(N)(=O)=O)cc1 (stereo not given) | / | 25.0 | / | 0.0 | 55.8*
OCC(CO)(CO)N=Cc1c(O)ccc2ccccc12 | -0.2 | -5.8 | 96.8* | -7.1 | -3.0
Cc1cc(C)c(NC(=O)CN2C(=O)NC3(CCCCC3)C2=O)c(C)c1 | -0.2 | -2.6 | -5.8 | -7.6 | -0.6
O=C(NCc1cccnc1)c1ccc(Cn2c(=S)[nH]c3ccc(Br)cc3c2=O)cc1 | -0.1 | 6.6 | 1.0 | 11.9 | 14.9
CCSc1nccc(-c2nn(-c3ccc(C)cc3)ccc2=O)n1 | 0.7 | -3.7 | 7.8 | -70.5 | -5.8
SMILES | Hsp70 activator | HSF1 inh | L major viab | T cruzi repl | HSF1 activator
C=CCNC(=O)/C(C#N)=C/c1c(N2CCN(c3ccccc3)CC2)nc2c(C)cccn2c1=O | / | -1.3 | / | -6.1 | 5.5
Cc1cc(F)c(F)c(C(=O)N2CCN(C)CC2)c1Cl | -0.4 | -10.8 | -2.8 | -1.9 | -8.5
CCc1ccc2oc(=O)cc(CN3CCN(Cc4ccccc4)CC3)c2c1 | / | 0.9 | / | 61.4* | 8.3
COCC(C)n1c(SCC(=O)c2cc(C)n(C)c2C)nc2ccccc2c1=O (stereo not given) | 0.1 | -1.3 | 83.8* | -2.9 | -10.0
Cc1oc(-c2ccccc2F)nc1CS(=O)CC(=O)NCc1ccc(F)cc1 (stereo not given) | / | -0.1 | / | 9.8 | 3.3
CCCCOC(=O)/C=C/c1c(C)[nH]c(=O)[nH]c1=O | -0.2 | 0.3 | 52.5* | -1.5 | -13.2
Cc1cccc(N(C(=O)C(F)(F)F)C(C(=O)NC2CCCCC2)c2cccs2)c1 (stereo not given) | -0.3 | 11.4 | 6.7 | 58.6* | 16.3
O=C(COC(=O)c1ccc2c(c1)S(=O)(=O)N=C1CCCCCN12)NCCc1ccc(F)cc1 | -0.2 | -2.5 | -1.1 | -14.3 | -2.8
O=C(Nc1cnn(Cc2ccc(F)cc2)c1)c1noc2c1CCCC2 | -0.1 | 20.7 | 100.0* | -8.2 | 41.4
O=[N+]([O-])c1ccc(N/N=C/c2cccc(O)c2O)cc1 | / | 12.0 | / | 40.1 | 25.1
CC1CN(CC(=O)NCc2ccc(F)cc2)CC(C)O1 (stereo not given) | / | -2.8 | / | -4.5 | -7.3
CCOC(=O)c1ccc(S(=O)(=O)n2c(CN3CCCCC3)nc3ccccc32)cc1 | -0.3 | 1.1 | 52.1* | 24.7 | -0.6
CC(NC(=S)Nc1c(Br)cccc1OC(F)F)C(C)(C)C (stereo not given) | -0.7 | -4.5 | 59.9* | 19.7 | 5.2
CC(C)(C)c1ccc(C(=O)OCCNC(=O)c2c(Cl)nc3ccccn23)cc1 | 0.0 | 1.7 | 75.6* | 20.9 | 2.0
O=C(OCC(=O)N1CCc2ccccc21)c1ccc[n+]([O-])c1 | -0.5 | 3.0 | -6.5 | 1.0 | 2.5
O=C1/C(=C/c2ccc(O)cc2)COc2ccccc21 | / | -0.7 | / | -4.7 | 17.4
CCOC(=O)c1cc2c(=O)n3ccccc3nc2n(Cc2ccco2)c1=NC(=O)c1ccc(OC)cc1 | -0.4 | 9.0 | 47.0 | 30.6 | 6.6
O=C(O)COn1c(-c2ccccc2)nc2ccc([N+](=O)[O-])cc21 | 0.2 | 39.7 | 7.8 | 7.8 | 82.1*
CN(Cc1ccccc1)c1nc(N)c([N+](=O)[O-])c(NCc2ccccc2)n1 | -0.2 | 53.8 | 9.4 | 41.3 | 67.1*
Cc1ncsc1CCC(=O)N1CCCC(Nc2ccc(C(C)C)cc2)C1 (stereo not given) | / | -2.0 | / | 1.1 | -2.0
O=C(Cn1c(=O)c(=O)n(Cc2ccccc2)c2ccc(Cl)cc21)Nc1cc(F)ccc1F | 0.0 | 21.3 | 43.2 | 30.8 | 23.0
C1=C(CCNc2ncnc3c2[nH]c2ccccc23)CCCC1 | -0.2 | / | 97.8* | / | /
O=C(NC(Cc1c[nH]c2ccccc12)C(=O)Nc1ccc(F)c([N+](=O)[O-])c1)c1cccs1 (stereo not given) | -0.3 | 6.3 | 64.8* | 4.9 | 9.7
O=C1CC(c2cccc([N+](=O)[O-])c2)c2cc3c(cc2N1)CCC3 (stereo not given) | -0.1 | -1.4 | 3.6 | 15.1 | -2.1
Cc1ccc(CCNC(=O)c2sc3nc4n(c(=O)c3c2C)CCC4)cc1 | / | 7.5 | / | 5.9 | 2.4
CCOC(=O)N1CCC2(CC1)C(C#N)=C(N)Oc1n[nH]c(C)c12 | -0.5 | 7.9 | 1.2 | -15.7 | -2.0
CCN1CCCC1Cn1cnc2c([nH]c3cccc(Cl)c32)c1=O (stereo not given) | 0.0 | -10.7 | 81.3* | 12.6 | 6.6
CCOc1cc(C(=O)NCc2ccccc2)ccc1OCC(=O)N1CCOCC1 | 0.7 | -77.1* | -4.1 | -0.7 | -80.5
CCOC(=O)c1ccc(NC(=O)Cn2nnc(-c3ccccc3F)n2)cc1 | -0.3 | -8.0 | 60.9* | -10.3 | -17.6
OC(COCCOc1ccc(Br)cc1)CN1CCCCC1 (stereo not given) | -0.3 | 13.6 | 71.2* | 20.3 | 47.4
